As a reminder, the Ki is the equilibrium dissociation constant of an inhibitor or competing ligand from its target. As usually defined, the IC50 is the concentration needed to halve the response being measured.

Test [1] deals with T1, Muscarinic acetylcholine receptor M4 (Homo sapiens, UniProt P08173).
T1 sequence (P08173 whole entry): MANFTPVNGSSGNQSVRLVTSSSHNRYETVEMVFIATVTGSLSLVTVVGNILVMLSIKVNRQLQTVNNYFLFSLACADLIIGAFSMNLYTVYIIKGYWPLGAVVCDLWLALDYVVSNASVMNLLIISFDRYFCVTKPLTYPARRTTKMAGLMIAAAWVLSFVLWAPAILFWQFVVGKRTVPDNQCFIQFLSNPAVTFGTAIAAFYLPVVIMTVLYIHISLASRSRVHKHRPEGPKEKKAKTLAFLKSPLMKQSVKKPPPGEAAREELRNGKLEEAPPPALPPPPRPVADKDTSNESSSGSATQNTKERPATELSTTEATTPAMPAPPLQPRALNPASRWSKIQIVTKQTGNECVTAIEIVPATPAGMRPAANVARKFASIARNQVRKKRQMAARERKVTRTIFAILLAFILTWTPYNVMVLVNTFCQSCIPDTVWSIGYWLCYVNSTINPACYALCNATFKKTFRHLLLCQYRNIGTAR
Briefly: Displacement of [3H]-NMS from muscarinic M4 receptor (unknown origin) expressed in CHO-K1 cell membranes assessed as inhibition constant by radioligand competition analysis. Also on record: species or system Cell membrane. In a few lines:
(§1)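 Inhibition constants came from radioligand competition binding. Acetylcholine and atropine were included as positive controls for competitive binding. Values are given as mean ± SEM.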

In test [2] the target is Muscarinic acetylcholine receptor M3 (Homo sapiens, UniProt P20309). Briefly: Displacement of [3H]-NMS from muscarinic M3 receptor (unknown origin) expressed in CHO-K1 cell membranes assessed as inhibition constant by radioligand competition analysis. Also on record: species or system Cell membrane. An outline of the steps:
as §1
A general note: In a radioligand displacement assay an active substance lowers the binding of a labelled ligand.

Test [3] deals with T2, Muscarinic acetylcholine receptor M1 (Homo sapiens, UniProt P11229).
T2 sequence (P11229 whole entry): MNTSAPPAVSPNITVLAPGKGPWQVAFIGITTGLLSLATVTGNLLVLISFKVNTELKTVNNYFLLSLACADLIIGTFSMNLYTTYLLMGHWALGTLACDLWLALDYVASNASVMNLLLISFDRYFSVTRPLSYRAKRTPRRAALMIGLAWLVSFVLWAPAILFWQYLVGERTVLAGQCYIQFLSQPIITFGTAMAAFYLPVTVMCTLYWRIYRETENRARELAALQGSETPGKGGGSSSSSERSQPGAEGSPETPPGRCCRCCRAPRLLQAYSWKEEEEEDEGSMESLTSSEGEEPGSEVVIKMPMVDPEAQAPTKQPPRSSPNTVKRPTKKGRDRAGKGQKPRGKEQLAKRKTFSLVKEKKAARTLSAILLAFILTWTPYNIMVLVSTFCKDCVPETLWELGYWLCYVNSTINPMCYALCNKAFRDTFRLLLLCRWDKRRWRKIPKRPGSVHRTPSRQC
Description: Displacement of [3H]-NMS from muscarinic M1 receptor (unknown origin) expressed in CHO-K1 cell membranes assessed as inhibition constant by radioligand competition analysis. Set-up: species or system Cell membrane. In a few lines:
as §1

In test [4] the target is T3, Muscarinic acetylcholine receptor M2 (Homo sapiens, UniProt P08172).
T3 sequence (P08172 whole entry): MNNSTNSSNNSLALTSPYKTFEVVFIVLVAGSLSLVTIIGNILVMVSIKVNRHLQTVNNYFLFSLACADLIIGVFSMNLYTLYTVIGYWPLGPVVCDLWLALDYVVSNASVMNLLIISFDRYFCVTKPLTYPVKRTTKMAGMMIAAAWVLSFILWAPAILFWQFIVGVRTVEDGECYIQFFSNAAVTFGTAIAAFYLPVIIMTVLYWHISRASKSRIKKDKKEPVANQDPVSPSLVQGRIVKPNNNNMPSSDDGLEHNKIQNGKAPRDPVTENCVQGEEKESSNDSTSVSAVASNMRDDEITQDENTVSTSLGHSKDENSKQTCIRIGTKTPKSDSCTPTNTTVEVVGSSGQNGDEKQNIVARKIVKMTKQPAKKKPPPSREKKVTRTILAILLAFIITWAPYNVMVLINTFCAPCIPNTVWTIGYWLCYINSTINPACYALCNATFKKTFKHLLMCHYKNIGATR
Description: Displacement of [3H]-NMS from muscarinic M2 receptor (unknown origin) expressed in CHO-K1 cell membranes assessed as inhibition constant by radioligand competition analysis. Also on record: species or system Cell membrane.

Test [5] addresses T3, Muscarinic acetylcholine receptor M2. Description: Antagonist activity at human muscarinic M2 receptor expressed in CHO cells co-expressing Galpha15 assessed as inhibition of acetylcholine-induced calcium mobilization relative to acetylcholine. Format: functional, cell-based. On the technique in general: Calcium assays in cells follow changes in intracellular calcium, usually with a dye or a luminescent sensor.

Chain of Muscarinic acetylcholine receptor M3 (P20309 whole entry): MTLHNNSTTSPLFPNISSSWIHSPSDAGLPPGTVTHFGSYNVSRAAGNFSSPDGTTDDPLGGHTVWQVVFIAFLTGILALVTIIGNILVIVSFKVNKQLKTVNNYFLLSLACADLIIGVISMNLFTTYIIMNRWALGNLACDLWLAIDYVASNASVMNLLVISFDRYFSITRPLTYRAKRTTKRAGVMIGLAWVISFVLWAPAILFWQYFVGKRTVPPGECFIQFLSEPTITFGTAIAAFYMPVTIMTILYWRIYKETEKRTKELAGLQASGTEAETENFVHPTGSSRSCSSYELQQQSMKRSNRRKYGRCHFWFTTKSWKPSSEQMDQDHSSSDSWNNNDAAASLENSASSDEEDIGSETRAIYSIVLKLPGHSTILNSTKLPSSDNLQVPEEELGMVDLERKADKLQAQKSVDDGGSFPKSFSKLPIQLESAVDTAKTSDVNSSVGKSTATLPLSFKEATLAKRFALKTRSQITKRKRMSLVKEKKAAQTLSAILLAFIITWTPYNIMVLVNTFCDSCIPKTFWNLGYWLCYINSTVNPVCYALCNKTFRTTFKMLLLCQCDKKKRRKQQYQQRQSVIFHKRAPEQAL

Consider `CC1CCN(C(=O)CCN2CCCc3ccccc32)CC1`, for which the Ki in test [1] was 0.288 µM; in test [2], 0.977 µM; in test [3], 0.302 µM.
The matching figures for `O=C(CCN1CCCc2ccccc21)Nc1ccccc1`: 0.214 µM, 0.776 µM and 0.263 µM.
On to `C[C@@H]1CCC[C@H](C)N1C(=O)CCN1CCCc2ccccc21`, for which the Ki is 1.12 µM in test [1], 3.55 µM in test [2] and 1.15 µM in test [3].
Turning to `O=C(CCN1CCCc2ccccc21)N1CCCCC1CO` (stereo not drawn), the Ki was 7.24 µM in test [1], 31.6 µM in test [2], 3.63 µM in test [4] and 11.5 µM in test [3]. Further, the IC50 in test [5] was 10.7 µM.
For the compound `O=C(CCN1CCCc2ccccc21)Nc1nccs1`, the Ki in test [1] is 58.9 µM; in test [2], greater than 100 µM; in test [3], 1.12 µM.
On to `CC1CCCCN1C(=O)CCN1CCCc2ccccc21` (stereo not drawn), for which the Ki in test [1] was 5.25 µM; in test [2] it was 8.51 µM; in test [4], 3.24 µM; in test [3] it was 6.31 µM. The IC50 in test [5] is 3.16 µM.
Regarding `COC1CN(C(=O)CCN2CCCc3ccccc32)C1`, the inhibition constant Ki in test [1] is 15.8 µM; in test [2] it was 32.4 µM; in test [4], 3.55 µM; in test [3], 17.4 µM. Further, the IC50 in test [5] is 20.4 µM.
Take `O=C(CCN1CCCc2ccccc21)NC1CCCCC1`: the Ki in test [1] was 0.158 µM; in test [2], 1.74 µM; in test [3], 0.229 µM.
As to `O=C(CN1CCCc2cnccc21)N1CCCC1`, the inhibitory constant (Ki) in test [1] is greater than 100 µM; in test [2], 85.1 µM; in test [4], 43.7 µM; in test [3] it was 93.3 µM. Moreover, the IC50 in test [5] is greater than 100 µM.
As for `O=C(CCN1CCCc2ccccc21)N1CCC[C@H]1CO`, the Ki in test [1] was 12.9 µM; in test [2], 43.7 µM; in test [4] it was 5.13 µM; in test [3], 14.1 µM. The IC50 in test [5] is 17.4 µM.
On to `CC(C)(C)OC(=O)N1CCN(CC(=O)n2c3ccccc3c3ccccc32)CC1`, for which the Ki in test [1] was 25.7 µM; in test [2], 21.9 µM; in test [4] it was 22.9 µM; in test [3], 12.9 µM. In addition, the IC50 in test [5] is 18.6 µM.
For `O=C(CCN1CCCc2ccccc21)N1CCC(O)CC1`, the inhibition constant Ki in test [1] is 17 µM; in test [2], 33.1 µM; in test [4], 13.2 µM; in test [3], 23.4 µM. For the same compound, the IC50 in test [5] is 15.1 µM.
`O=C(CCN1CCCc2ccccc21)N1CCCC(O)C1` (stereo not drawn): the Ki in test [1] was 18.6 µM; in test [2], 53.7 µM; in test [4], 6.17 µM; in test [3], 33.1 µM. Moreover, the IC50 in test [5] was 29.5 µM.
Take `CC1CCCCN1CC(=O)n1c2ccccc2c2ccccc21` (stereo not drawn): the Ki is greater than 100 µM in test [1], greater than 100 µM in test [2], 95.5 µM in test [4] and greater than 100 µM in test [3]. In addition, in test [5], the IC50 is 52.5 µM.
Turning to `O=C(CCN1CCCc2ccccc21)Nc1ccc(O)cc1F`, the inhibition constant (Ki) in test [1] is greater than 100 µM; in test [2], greater than 100 µM; in test [4], 64.6 µM; in test [3], greater than 100 µM. Besides, the IC50 in test [5] was greater than 100 µM.
For `O=C(CCN1CCCc2ccccc21)NC1CCCC1`, the Ki was 0.257 µM in test [1], 2.57 µM in test [2] and 0.245 µM in test [3].
As for `O=C(CN1CCCc2ccc(O)cc21)N1CCCCC1`, the Ki was 87.1 µM in test [1], greater than 100 µM in test [2] and greater than 100 µM in test [3].
Take `O=C(CCN1CCCc2ccccc21)NCc1ccco1`: the Ki is 4.37 µM in test [1], 12 µM in test [2], 1.23 µM in test [4] and 2.63 µM in test [3]. The IC50 in test [5] was 1.12 µM.
On to `O=C(CCN1CCCc2ccccc21)Nc1ccc(Cl)cc1`, for which the Ki in test [1] was 10.7 µM; in test [2] it was 10.7 µM; in test [4] it was 3.31 µM; in test [3] it was 5.62 µM. The 50% inhibitory concentration (IC50) in test [5] is 1.41 µM.
In the case of `CC1CCCN(C(=O)CCN2CCCc3ccccc32)C1` (stereo not drawn), the Ki in test [1] is 0.776 µM; in test [2], 2.88 µM; in test [4], 0.407 µM; in test [3] it was 0.603 µM. Besides, the IC50 in test [5] was 1.51 µM.
Consider `O=C(CCN1CCCc2ccccc21)N1CCCC1CO` (stereo not drawn), for which the inhibition constant Ki in test [1] is 11.7 µM; in test [2], 32.4 µM; in test [4], 5.13 µM; in test [3], 14.1 µM. In test [5], the IC50 is 19.1 µM.
In the case of `O=C(CN1CCc2ccc(Br)cc21)N1CCCCC1`, the Ki in test [1], in test [2], in test [4] and in test [3] was greater than 100 µM throughout. Besides, the IC50 in test [5] was greater than 100 µM.
Take `O=C(CCN1CCCc2ccccc21)Nc1cccc2ccccc12`: the Ki in test [1] was 4.07 µM; in test [2] it was 26.3 µM; in test [4] it was 0.912 µM; in test [3], 9.33 µM. Also, the IC50 in test [5] is 0.339 µM.
In the case of `O=C(CCN1CCCc2ccccc21)N1CCC(O)C1` (stereo not drawn), the Ki was 50.1 µM in test [1], greater than 100 µM in test [2], 16.6 µM in test [4] and 51.3 µM in test [3]. The IC50 in test [5] is 70.8 µM.
As to `CC1CCc2ccccc2N1CC(=O)N1CCCC1` (stereo not drawn), the Ki is 6.31 µM in test [1], greater than 100 µM in test [2], 2.45 µM in test [4] and 44.7 µM in test [3]. In test [5], the IC50 is 4.9 µM.
`O=C(CN1CCCc2ccccc21)N1CCCC1`: the Ki was 1.38 µM in test [1], 7.41 µM in test [2], 0.389 µM in test [4] and 2.88 µM in test [3]. The IC50 in test [5] is 0.617 µM.
`O=C(CCN1CCCc2ccccc21)Nc1cccnn1`: the Ki in test [1] is 14.1 µM; in test [2] it was 29.5 µM; in test [3] it was 14.1 µM.
In the case of `Cc1ccc2c(c1)CCCN2CC(=O)N1CCCCC1`, the Ki in test [1] is 21.4 µM; in test [2], 66.1 µM; in test [4], 18.6 µM; in test [3] it was 17.8 µM. Further, in test [5], the IC50 was 24.5 µM.
With `O=C(CCN1CCCc2ccccc21)NCc1cccc(F)c1`, the Ki in test [1] was 6.46 µM; in test [2] it was 12.9 µM; in test [3], 2.04 µM.
For `CC1CCCC(C)N1C(=O)CCN1CCCc2ccccc21` (stereo not drawn), in that order: 17.8 µM, 55 µM and 27.5 µM.
`O=C(CN1CCCc2ccccc21)N1CCCCC1`: the Ki is 1.23 µM in test [1], 11 µM in test [2], 0.417 µM in test [4] and 2.88 µM in test [3]. The half-maximal inhibitory concentration (IC50) in test [5] is 0.437 µM.
In the case of `O=C(CCN1CCCc2ccccc21)N1CCCC1`, the Ki in test [1] is 1.58 µM; in test [2], 2.88 µM; in test [4], 0.288 µM; in test [3], 1.05 µM. In addition, in test [5], the IC50 is 1.82 µM.
`Cn1ccc2c(NC(=O)CCN3CCCc4ccccc43)cccc21`: the Ki in test [1] was 12 µM; in test [2] it was greater than 100 µM; in test [4], 2.29 µM; in test [3], 5.01 µM. For the same compound, in test [5], the IC50 is 0.427 µM.
The matching figures for `O=C(O)C1CCCN1C(=O)CCN1CCCc2ccccc21` (stereo not drawn): 0.891 µM, 4.57 µM, 0.575 µM, 1.05 µM and 0.776 µM.
With `CCn1c2ccccc2c2ccc(NCC(=O)N3CCCCC3)cc21`, the values for the Ki in test [1], in test [2] and in test [3] were 91.2 µM, 44.7 µM and 43.7 µM, respectively.

Values taken from ChEMBL document CHEMBL4673268, “The optimization of a novel selective antagonist for human M muscarinic acetylcholine receptor” (Bioorg Med Chem Lett, 2020).
